Results from different studies.
Protocols differ between the studies behind these lines.
Target: Mitogen-activated protein kinase kinase kinase 10 (MAP3K10, Homo sapiens, UniProt Q02779)

| SMILES | read-out | action | method | tested at | endpoint | result |
| --- | --- | --- | --- | --- | --- | --- |
| Cc1nn(C)cc1-c1nc2c(N3CCN(Cc4ccc(Cl)cc4)CC3)c(Cl)cnc2[nH]1 | binding |  | competition with immobilised ligand | 1 µM | remaining binding | 5.4% |
| Cn1cc(-c2cc(F)cc(N3CCn4c(cc5c4CCCC5)C3=O)c2CO)cc(Nc2ccc(N3CCN(C4COC4)CC3)cn2)c1=O | enzyme activity | inhibitor |  | 0.1 µM | inhibition | -7% |
| CC(C)(C)c1cc(C=C(C#N)C#N)cc(Br)c1O | enzyme activity | inhibitor |  | 0.5 µM | remaining activity | 100% |
| COc1ncccc1-c1cnn2ccc(N3CCN(C(=O)OC(C)C)CC3)nc12 | binding |  | competition with immobilised ligand | 1 µM | remaining binding | 96% |
| O=c1[nH]c2ccccc2n1C1CCN(Cc2ccc(-c3[nH]c4cc5ncnc5cc4nc3-c3ccccc3)cc2)CC1 | cell-free assay |  |  | 0.5 µM | remaining signal | 102% |
| N#CC1(c2ccccn2)CCN(Cc2cc(C(=O)O)c(=O)n3ccccc23)CC1 | cell-free assay |  | competition with immobilised ligand | 1 µM | remaining binding | 97% |
| Nc1ncc(-c2nc(N3CCOCC3)nc(N3CCOCC3)n2)c(C(F)F)n1 | binding |  | competition with immobilised ligand | 10 µM | remaining binding | 53% |
| Cn1cncc1[C@@](O)(COc1ccc(C#N)cc1-c1ccc(OC(F)(F)F)cc1)c1ccc(C#N)cc1 | cell-free assay |  | competition with immobilised ligand | 1 µM | remaining binding | 98% |
| Cn1cc(-c2cccc(N3CCc4c(sc5c4CC(C)(C)C5)C3=O)c2CO)cc(Nc2ccncn2)c1=O | enzyme activity | inhibitor |  | 1 µM | inhibition | -5% |
